Screening results: PubChem BioAssay, The Scripps Research Institute Molecular Screening Center
Rows were chosen to be rich in hits. Some 2.7% of all compounds tested hit in one or more screens of this group.
ABHD4 inh: inhibitors of mouse ABHD4. inhibition, % at 8.92 µM. hit rate 0.54% among 370,000. AID 720543. purified mABHD4, FP-Rh probe fluorescence polarization;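 active = inhibition exceeding the mean over every tested compound plus 3 SD, cut at about 30% in these data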;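 also: 0% = plate median of compound wells and 100% = S159A mutant with DMSO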
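system = mouse ABHD4 enzyme, wild type | medium = HEPES pH 7.0, NaCl, Pluronic buffer | also added = FP-Rh probe | incubation = Enzyme–compound pre-incubation 45 min, then probe 60 min, both 25 °C | technique = fluorescence polarization, excitation 525 nm, emission 598 nm, BODIPY TMR filters | controls = S159A mutant high control, sample median low control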
PRMT1 inh: inhibitors of human PRMT1; inhibition, % at 2.79 µM; hit rate 1.3% among 370,000; recombinant PRMT1, activity-based probe fluorescence polarization;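 active = inhibition above about 21% made by adding two undisclosed values, limit read from the data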
Target sequence (Q99873 whole entry, looked up): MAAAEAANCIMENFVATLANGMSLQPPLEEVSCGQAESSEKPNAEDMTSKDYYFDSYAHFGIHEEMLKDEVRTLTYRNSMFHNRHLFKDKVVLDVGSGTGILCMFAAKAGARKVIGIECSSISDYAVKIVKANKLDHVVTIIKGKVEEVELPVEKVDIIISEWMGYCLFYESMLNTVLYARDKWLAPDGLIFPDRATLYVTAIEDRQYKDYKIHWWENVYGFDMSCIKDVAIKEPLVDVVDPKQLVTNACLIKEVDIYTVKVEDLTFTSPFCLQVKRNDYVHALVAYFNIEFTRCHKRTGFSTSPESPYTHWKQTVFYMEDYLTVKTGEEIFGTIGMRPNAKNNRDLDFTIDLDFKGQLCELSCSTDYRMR
TCR CD3 inh: human TCR-CD3 binding inhibition. TAMRA-labeled TCR probe fluorescence, biochemical. inhibition, % at 9.4 µM. hit rate 0.37% among 360,000. AID 651800; in the data active = inhibition above about 19%;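 also: recombinant mutant TCR 2C K166C tagged with TAMRA read by polarization; 0% = receptor in buffer alone and 100% = receptor with positive control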
HTRA1 inhibitor: blocks human HTRA1 serine peptidase | recombinant HTRA1, FP-rhodamine activity-based probe, fluorescence polarization | inhibition, % at 5.96 µM | hit rate 0.5% among 340,000; in the data active = inhibition above about 36%;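 also: 0% = enzyme with DMSO and 100% = wells lacking enzyme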
SIAE primary: blocks human sialic acid acetylesterase; Q9HAT2; SIAE FP-Rh probe binding, fluorescence polarization; inhibition, % at 9.66 µM; hit rate 0.69% among 370,000;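 active = inhibition above a cutoff: mean of compounds within the control limits plus 3 SD of those, cut at about 17% in these data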;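 also: 0% = plate median of compound wells and 100% = probe without SIAE protein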
mABHD4 conf: ABHD4 (mouse) inhibition, FP confirmation; hit rate 55% among 1,800; purified mABHD4, FP-Rh probe fluorescence polarization; shares compounds with ABHD4 inh; inhibition, % at 8.92 µM;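 active = mean inhibition across replicates above the hit cutoff set in the primary screen, cut at about 30% in these data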;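 also: 0% = wild-type ABHD4 with DMSO and 100% = catalytically dead S159A mutant with DMSO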
* = called active by the depositor.

Screening Cc1cc(C)cc(NCc2cc3c(cc2[N+](=O)[O-])OCO3)c1 returned ABHD4 inh 31*, PRMT1 inh 6, TCR CD3 inh 9, HTRA1 inhibitor 6, SIAE primary 11 and mABHD4 conf 14.
For OC(CCN1CC2CCC(CC2)C1)(Cc1ccccc1)c1ccco1 (stereo not given) the results were ABHD4 inh 37*, PRMT1 inh 10, TCR CD3 inh 3, HTRA1 inhibitor 3, SIAE primary 14 and mABHD4 conf 18.
For CC(C)c1ccc(NC(=O)Nc2nc(C(N)C3CCCCC3)cs2)cc1 (stereo not given) the results were ABHD4 inh 31*, PRMT1 inh -1, TCR CD3 inh -9, SIAE primary 2 and mABHD4 conf 32*.
CCOc1cc(/C=C2/C(=O)NN(c3cccc(Cl)c3)C2=O)ccc1O was read as ABHD4 inh 36*, PRMT1 inh 18, TCR CD3 inh -5, HTRA1 inhibitor -4, SIAE primary 6 and mABHD4 conf 38*.
COCCNC(=O)C1(C)CCCN(Cc2ccc(Oc3ccccc3)cc2)C1 (stereo not given) was read as ABHD4 inh 5, PRMT1 inh -4, TCR CD3 inh 8 and SIAE primary 0.
For COC(=O)C1=C(N)Oc2cc(N(C)C)ccc2C1c1ccccc1OC (stereo not given) the results were ABHD4 inh 47*, PRMT1 inh 15, TCR CD3 inh -9, HTRA1 inhibitor 4, SIAE primary 5 and mABHD4 conf -20.
For Cc1[nH]n(-c2ncc(-c3ccccc3)s2)c(=O)c1C(c1ccc(Cl)cc1)C(C#N)C#N (stereo not given) the results were ABHD4 inh 49*, PRMT1 inh 6, TCR CD3 inh -13, HTRA1 inhibitor 12, SIAE primary 14 and mABHD4 conf 52*.
Oc1ccc(C=Nc2cccc3ccccc23)c(O)c1 was read as ABHD4 inh 30*, PRMT1 inh 11, TCR CD3 inh 2, HTRA1 inhibitor 19, SIAE primary 3 and mABHD4 conf 10.
Screening COc1cccc(NC(=O)C2CCN(S(=O)(=O)c3ccc4[nH]c(=O)oc4c3)CC2)c1 returned ABHD4 inh 42*, PRMT1 inh -1, TCR CD3 inh -2, HTRA1 inhibitor 2, SIAE primary -7 and mABHD4 conf 43*.
COc1ccc(S(N)(=O)=O)cc1C(=O)OCC(=O)N1CCCC(C)C1 (stereo not given) was read as ABHD4 inh -8, PRMT1 inh 9, TCR CD3 inh -4, HTRA1 inhibitor 7 and SIAE primary -5.
Screening CCN(Cc1ccccc1)c1ccc(/C=N/N=C(N)N)cc1 returned ABHD4 inh 46*, PRMT1 inh -2, TCR CD3 inh 0, HTRA1 inhibitor 23, SIAE primary 6 and mABHD4 conf 62*.
`O=C(O)c1ccc(N/N=C/c2ccc(-c3ccc(Br)cc3)o2)cc1` gave ABHD4 inh 42*, PRMT1 inh 8, TCR CD3 inh 4, HTRA1 inhibitor 16, SIAE primary 3 and mABHD4 conf 84*.
For CCCCN1CCN(C(=O)c2cn(C(C)c3ccccc3)nn2)CC1 (stereo not given) the results were ABHD4 inh -1, PRMT1 inh -5 and SIAE primary -3.
Screening Cc1ccccc1S(=O)(=O)NNC(=O)C(=O)NNc1ccccn1 returned ABHD4 inh 35*, PRMT1 inh -2, TCR CD3 inh -2, HTRA1 inhibitor 6, SIAE primary -4 and mABHD4 conf 33*.
CCCCCNC(=O)C(c1ccncc1)n1c(=O)c(-c2ccco2)nc2ccccc21 (stereo not given) was read as ABHD4 inh 32*, PRMT1 inh 8, TCR CD3 inh -2, SIAE primary 7 and mABHD4 conf 12.
Nc1[nH]c(C(=O)c2ccccc2)c(-c2ccccn2)c1C(=O)c1c[nH]c2ccccc12 was read as ABHD4 inh 14, PRMT1 inh 1, TCR CD3 inh 3 and SIAE primary 1.
`Cc1cccc(C)c1NC(=O)C1(C)CSCC(=O)N1CCc1c[nH]c2ccccc12` (stereo not given) gave ABHD4 inh -3, PRMT1 inh 4, TCR CD3 inh -6 and SIAE primary 2.
Screening O=C(CCN1C(=O)/C(=C/c2ccccc2Cl)SC1=S)NNC(=O)c1cccnc1 returned ABHD4 inh -9, PRMT1 inh 10, TCR CD3 inh 5, HTRA1 inhibitor 1 and SIAE primary -8.
For CC1=C(CCN2CCN(C3CCCC3)C(CCO)C2)C(C)(C)CCC1 (stereo not given) the results were ABHD4 inh 61*, PRMT1 inh -2, TCR CD3 inh -2, HTRA1 inhibitor -9, SIAE primary 2 and mABHD4 conf -12.
COc1ccc(Cl)cc1NC(=O)NNC(=O)c1ccccn1 was read as ABHD4 inh 40*, PRMT1 inh -2, TCR CD3 inh -17, HTRA1 inhibitor 2, SIAE primary 3 and mABHD4 conf 29.
Screening Cc1ccc2nc(CSc3nc(C)cc(C)c3C#N)[nH]c2c1 returned ABHD4 inh 44*, PRMT1 inh 2, TCR CD3 inh 5, HTRA1 inhibitor -4, SIAE primary 3 and mABHD4 conf 15.
Screening Cc1ccc(NC(=O)N2CCOCC2)cc1NC(=O)N1CCOCC1 returned ABHD4 inh 0, PRMT1 inh -2, TCR CD3 inh 0, HTRA1 inhibitor 5 and SIAE primary -2.
`Cc1sc2ccccc2[n+]1CC(=O)c1ccccc1` gave HTRA1 inhibitor -4.
O=C1CCC[C@H]2C[C@H](NCCc3ccncc3)CC[C@]23CCCN13 was read as ABHD4 inh 10, PRMT1 inh 0 and SIAE primary 4.
For O=C(COc1ccccc1Cl)NC(=S)Nc1ccccc1N1CCCC1 the results were ABHD4 inh 41*, PRMT1 inh 5, TCR CD3 inh 13, HTRA1 inhibitor -7, SIAE primary 4 and mABHD4 conf -8.
For O=C(O)CSc1c(-c2ccccc2)c2cc(Cl)ccc2[nH]c1=O the results were ABHD4 inh -2, PRMT1 inh 2, TCR CD3 inh 7, HTRA1 inhibitor 0 and SIAE primary 0.
For CCOC(=O)Nc1sc2c(c1C(=O)OCC)CCC2 the results were ABHD4 inh 4, PRMT1 inh 1, TCR CD3 inh -1, HTRA1 inhibitor -4 and SIAE primary -7.
`Nc1cc(N)cc(C(=O)c2ccccc2)c1` gave ABHD4 inh 44*, PRMT1 inh 1, TCR CD3 inh -2, SIAE primary 7 and mABHD4 conf 12.
